Screen size: about 2,400 compounds; about 660 (28%) were called active. Not all results are given here. A number with no mark means an inactive call.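 How the source made its calls: active means mean inhibition over replicate wells above the hit cutoff set for the earlier primary screen (cut at about 29% in these data); inactive means the rest.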
Each compound was assayed on M18 aspartyl aminopeptidase (Plasmodium falciparum 3D7) (assay: PfM18AAP inhibitors, malaria aminopeptidase, confirmation, biochemical, QFRET, recombinant enzyme, triplicate (AID 2170;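 further: 0% = median of test compound wells and 100% = 2 mM ZnCl2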)). Details: H-Glu-NHMec fluorogenic cleavage, at 7.35 µM, stronger effect = higher value.
Summary of the method: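 System – recombinant P. falciparum M18 aspartyl aminopeptidase · Reagent – H-Glu-NHMec fluorogenic substrate · Dosing – 7.35 µM single dose · Incubation – Enzyme–compound pre-incubation 30 min, substrate reaction 90 min, both 25 °C · Technique – fluorescence, excitation 340 nm, emission 450 nm, read at 0 and 90 min · Controls – ZnCl2 inhibitor control · Repeats – n of 3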

Row | SMILES | inhibition
1 | CC(=O)N(c1ccc2oc(=O)sc2c1)S(=O)(=O)c1ccc(C)cc1 | -21.7%
2 | CN(C)c1ccc(C(CC(=O)O)C(=O)O)cc1 (stereo not drawn) | -38.2%
3 | Oc1ccc(/C=N/Nc2ccc(C(F)(F)F)cn2)cc1O | 6.58%
4 | CCN(CC)c1ccc(NC(=O)CCc2nnc3ccc(N4CCCCC4)nn23)c(C)c1 | -12.9%
5 | CC(C)(C)NC(=O)C(c1ccncc1)N(C(=O)CNC(=O)c1ccco1)c1ccc2c(c1)OCO2 (stereo not drawn) | -44.5%
6 | O=C(CSC(=S)N1CCOCC1)c1cc(Br)cc(Br)c1O | -45.7%
7 | Cc1ccc(S(=O)(=O)N/N=C\c2cc3c(cc2[N+](=O)[O-])OCO3)cc1 | -7.72%
8 | CC(C)(C)C(=O)OCc1nc(-c2ccc(O)c(O)c2)cs1 | 53.5% (active)
9 | O=C(CSc1ncn[nH]1)Nc1nsc(-c2ccccc2)n1 | 14.9%
10 | CCN(CC)S(=O)(=O)c1cc([N+](=O)[O-])ccc1NNC(=O)Nc1ccccc1 | 25.9%
11 | Cc1cccc(NC(=O)c2sc3nc(N4CCOCC4)c4c(c3c2N)CCCC4)c1 | 3.82%
12 | CCOC(=O)NNc1cc(C(F)(F)F)ccn1 | 28.2% (active)
13 | NC(=O)c1c(Nc2nc3c(F)cccc3s2)sc2c1CCCC2 | -18.3%
14 | CC(C)(C)c1nnc(N/N=C/c2ccc(O)cc2)n(N)c1=O | -22.7%
15 | CCOc1cccc(/C=N/NC(=S)NCCN2CCOCC2)c1O | 16.9%
16 | Cc1onc(-c2ccccc2)c1C(=O)NNC(=S)NC(=O)c1ccc(F)cc1 | -38.8%
17 | Cc1csc(NC(=O)NC2(C(F)(F)F)Oc3ccccc3O2)n1 | 68.6% (active)
18 | CCN(CC)c1ccc2oc(=O)c(C)nc2c1 | 27.1%
19 | CCn1ccnc1CNC(=O)CC1C(=O)NCCN1Cc1ccc(F)cc1Cl (stereo not drawn) | -24.5%
20 | O=C(NNC(=O)c1ccco1)Nc1ccccc1 | 17.1%
21 | Cc1ccc(-c2ccc(/C=C(\C#N)C(N)=S)o2)c([N+](=O)[O-])c1 | -32.7%
22 | S=c1[nH]c(-c2cccs2)cn1-c1ccccc1 | 39.1% (active)
23 | O=C1CCCCN1CCCC(=O)N1CCCC(Nc2ccc(F)cc2)C1 (stereo not drawn) | -33.7%

Row | SMILES | inhibition
24 | CSc1n[nH]c(=S)n1N | -12.7%
25 | O=C(N/N=C/c1ccc(O)c(O)c1)C1c2ccccc2Oc2ccccc21 | 37.3% (active)
26 | CC(C)C1N=C2c3ccccc3N=C(SCC(=O)c3ccc(O)c(O)c3)N2C1=O (stereo not drawn) | 39% (active)
27 | COc1ccc(OC)c(Nc2nc(-c3ccc(O)c(O)c3)cs2)c1 | 42.4% (active)
28 | Cc1cc(/C=N/Nc2ccc([N+](=O)[O-])cn2)c(C)n1-c1cccc(C(=O)O)c1 | -23.4%
29 | O=C(CO/N=C/c1ccccc1O)NNC(=O)c1ccccc1Cl | 42.3% (active)
30 | O=C(CN1CCN(S(=O)(=O)c2cc(Cl)ccc2Cl)CC1)c1ccc(O)c(O)c1 | 31.5% (active)
31 | O=C(O)c1cccc(NC(=S)N/N=C/c2c[nH]c3ccccc23)c1 | 3.61%
32 | Cc1nccn1CC(=O)N/N=C/c1ccc(O)c(O)c1 | 58.4% (active)
33 | COc1cccc2cc(-c3cc(=O)oc4cc(C)c(O)cc34)oc12 | -27.8%
34 | CC1CCN(C(=O)c2ccc3c(c2)NC(=O)CN3)CC1 | -7.91%
35 | O=C(Nn1cnnc1)c1cc(Cl)ccc1Cl | 55.1% (active)
36 | c1ccc(-c2ccc3c(c2)NC(C2Nc4cc(-c5ccccc5)ccc4O2)O3)cc1 (stereo not drawn) | -52.4%
37 | CNC(=O)c1c(NC(NC(=O)c2ccco2)C(=O)c2ccc(Cl)cc2)sc2c1CCCC2 (stereo not drawn) | -18.7%
38 | NC(=O)C1CCN(C(=O)/C(=C/c2ccco2)NC(=O)c2ccccc2)CC1 | -45.2%
39 | Cc1ccsc1/C=N/Nc1ccc(Cl)nn1 | -14.8%
40 | O=C(CC(n1cncn1)C(Cl)(Cl)Cl)c1ccc([N+](=O)[O-])cc1 (stereo not drawn) | -9.53%
41 | Cc1nc2nc[nH]n2c(=O)c1C/C=C/c1ccccc1 | 50.7% (active)
42 | CCCc1nc2ccccc2c(=O)n1/N=C/c1ccc(O)c(O)c1 | 28.4% (active)
43 | CC(=O)c1ccc(NC(=O)CCc2nnc3ccc(NCc4ccco4)nn23)cc1 | -28.5%
44 | ClC1(Cl)CC1CSc1ncn[nH]1 (stereo not drawn) | 11.5%
45 | CCN(CC)c1ccc(/C=N/Nc2nc(C)cc(C)n2)c(O)c1 | 16.4%
46 | CC(/C=C/C1(O)C(C)CC(=O)CC1(C)C)OC1OC(CO)C(O)C(O)C1O (stereo not drawn) | 11.3%

Row | SMILES | inhibition
47 | COc1ccc(/C=N/Nc2nc3ccccc3o2)cc1OC | -38.4%
48 | Cc1cc(-c2ccc(/C=N/n3cnnc3)o2)c([N+](=O)[O-])cc1C | 0.8%
49 | CCOCCCNC(=O)c1ccc(CS(=O)(=O)c2cccc(C(F)(F)F)c2)o1 | -29.5%
50 | COc1cc(/C=C2/C(=O)NN(c3cccc(Cl)c3)C2=O)cc(Br)c1O | 12.9%
51 | Cc1nnc(SCC(=O)Nn2cnnc2)s1 | 29.1% (active)
52 | Oc1ccc(N2CCN(C(=S)NCc3ccccc3)CC2)cc1 | -12.9%
53 | O=S(=O)(c1ccc(NC(=S)NN=C(C2CC2)C2CC2)cc1)N1CCOCC1 | 14.8%
54 | Cc1cc(C)nc(NNC2=CC(=O)CC(C)(C)C2)n1 | 44.3% (active)
55 | Oc1cccc(/C=N/Nc2ccc(Cl)nn2)c1O | 20.8%
56 | Cc1nc2ccc(S(=O)(=O)NCC(=O)O)cc2s1 | 12.5%
57 | O=C(CSc1ncn[nH]1)Nc1nc(-c2cccc([N+](=O)[O-])c2)cs1 | 36.5% (active)
58 | CNC(=S)NNC(=O)c1ccc(N(C)C)cc1 | 12.2%
59 | O=C(Nc1cccc([N+](=O)[O-])c1)Nn1cnnc1 | 64.6% (active)
60 | O=C(CSc1ncn[nH]1)Nc1ccnc2ccccc12 | 8.46%
61 | O=C(CN1CCN(c2ccc(O)cc2)CC1)Nc1ccc(-c2ccccc2)cc1 | -14.9%
62 | Cc1cc(C)nc(Nc2ncn[nH]2)n1 | 71.7% (active)
63 | CC/C(C)=N/Nc1nc2sc3c(c2c(=O)[nH]1)CC(C)(C)OC3 | 9.57%
64 | ONC(=Nc1ccccc1)c1ccccc1Cl | -2.39%
65 | O=c1nc(N/N=C/c2ccco2)cn[nH]1 | 18.9%
66 | COc1ccc(N/C=C(\C2OC(=O)c3ccccc32)[N+](=O)[O-])cc1 (stereo not drawn) | -36.7%
67 | O=C(Nc1ccccc1Cl)Nn1cnnc1 | 65.9% (active)
68 | c1ccc2sc(NN=C3CCCC3)nc2c1 | -44.4%
69 | Cc1ccc(NC(=O)c2c(NC(=O)CCC(=O)O)sc3c2CCCCC3)cc1 | -30.8%

Row | SMILES | inhibition
70 | c1ccc2c(c1)OCC(c1nn3cnnc3s1)O2 (stereo not drawn) | -28.2%
71 | COc1cc(NC(=S)N2CCCC(C)C2)c(OC)cc1Cl (stereo not drawn) | -0.38%
72 | CCn1c(CNS(=O)(=O)c2ccc(Cl)cc2)n[nH]c1=S | -0.52%
73 | CCOc1ccc(-n2c(O)c(/C=N/Nc3nnc(C)c(=O)[nH]3)c3ccccc3c2=O)cc1 | 12.4%
74 | CC(OC(=O)c1ccc2noc(-c3ccccc3)c2c1)C(N)=O (stereo not drawn) | -28.2%
75 | O=C(Cn1c[n+](CC(=O)c2ccc([N+](=O)[O-])cc2)cn1)c1ccc([N+](=O)[O-])cc1 | 14%
76 | Cc1ccc(-c2noc(CC(c3ccccc3)c3ccccc3)n2)cc1 | -39.5%
77 | COc1cc(/C=N\Nc2ccc([N+](=O)[O-])cn2)ccc1OCC(=O)O | -18%
78 | CCN1/C(=C/C(=S)Nc2ccccc2)Sc2ccccc21 | 0.1%
79 | CC(C)c1ccc(NC(=S)NNc2ccc(Cl)c(C(=O)O)c2)cc1 | -43.7%
80 | COc1c(O)ccc2c1CN1CCc3cc4c(cc3C1C2)OCO4 (stereo not drawn) | 9.45%
81 | COc1ccc(OCc2nnc3n2N=C(c2ccccc2)C(CC(=O)O)S3)cc1 (stereo not drawn) | 40.8% (active)
82 | O=C(O)CCn1c(O)c(C=C2N=c3ccccc3=N2)sc1=S | -42.5%
83 | Cc1ccc(Cl)cc1-c1ccc(/C=N/n2cnnc2)o1 | -18.6%
84 | Cc1ccc(C)c(NC(=O)NNC(=O)c2ccc3ccccc3c2O)c1 | 4.3%
85 | Cc1cc([N+](=O)[O-])c(-c2ccc(/C=N/n3cnnc3)o2)cc1Cl | 10.6%
86 | COc1cc(/C=N/Nc2nn3cnnc3c3ccccc23)cc(OC)c1OC | -33.8%
87 | COc1ccccc1-c1nnc(SCC(=O)Nc2cc(C)on2)o1 | -49.2%
88 | Cn1c(SCC(=O)N/N=C/c2ccc(O)c(O)c2)nc2ccccc21 | 50.9% (active)
89 | Cc1ccc2nc(-c3cccc(Br)c3)cc(C(=O)Nn3cnnc3)c2c1 | 63.4% (active)
90 | S=c1[nH]nc2c3c4c(sc3ncn12)CCCC4 | -11.8%
91 | Oc1c(C(c2ccco2)N2CCC3(CC2)OCCO3)sc2ncnn12 (stereo not drawn) | -4.87%
92 | O=C(Oc1ccc(Br)cc1C(=S)N1CCOCC1)c1cccc([N+](=O)[O-])c1 | -27.5%

Row | SMILES | inhibition
93 | NC(=O)c1c(NC(=O)CSc2nnc(-c3ccco3)n2N)sc2c1CCCC2 | -70.9%
94 | Cc1cc2nc3c(=O)n(Cc4ccccc4)c(=O)[nH]c3nc2cc1N | 7.01%
95 | Cc1ccnc(-n2sc3ccccc3c2=O)n1 | 28.8% (active)
96 | Cn1c(=O)[nH]c(=O)c2c1[nH]c(=S)n2Cc1ccccc1 | 6.35%
97 | N#CCC(=O)N/N=C/c1ccc(SCC(=O)Nc2ccccc2)o1 | -37.9%
98 | Oc1ccc(-c2csc(Nc3cccnc3)n2)cc1 | 56.6% (active)
99 | CC1(C)CC(=O)C/C(=N\NC(=O)c2cccs2)C1 | 3.68%
100 | COc1ccc2c(c1)C(C)=CC(C)(C)N2C(=O)Nc1ccccc1 | -22.9%
101 | Cc1c(CC(=O)N2CCN(C(=O)C3COc4ccccc4O3)CC2)c(=O)oc2c(O)c(O)ccc12 (stereo not drawn) | 32.3% (active)
102 | O=[N+]([O-])c1ccc(N2CCN(c3ccc(O)cc3)CC2)c(Cl)c1 | -3.08%
103 | COc1cc(S(=O)(=O)Nc2ncn[nH]2)ccc1Cl | 34.1% (active)
104 | Cn1sc(=O)c2cc(S(=O)(=O)NC3CC3)ccc21 | -11.8%
105 | NC(=S)N/N=C/c1coc2cc(Cl)ccc2c1=O | -23.6%
106 | O=C(COc1ccc([N+](=O)[O-])cc1Cl)Nn1cnnc1 | 36.8% (active)
107 | Cc1cc2c(C)nc(N/N=C/c3ccccc3)nc2o1 | -42.8%
108 | Oc1ccc(/C=N/NC2=NCCCCC2)c(O)c1 | 41.8% (active)
109 | COc1ccc(OCc2n[nH]c(=S)n2N)cc1 | 20.3%
110 | OCCN1CCN(C(=S)c2ccc(-c3ccccc3)cc2)CC1 | 14.5%
111 | CCOc1ccc(C2C3=C(CCCC3=O)N(CC(=O)O)C3=C2C(=O)CCC3)cc1 | -43.7%
112 | COc1cc(Br)cc(/C=N/c2ncn[nH]2)c1O | 62.9% (active)
113 | COc1cc(/C=N/NC(=S)Nc2cccnc2)cc(OC)c1O | 35.5% (active)

Reference: PubChem BioAssay AID2170 (The Scripps Research Institute Molecular Screening Center, 2009)
